{"source": "ChEMBL document CHEMBL4715912", "about": "“Discovery of a novel series of indolinylpyrimidine-based GPR119 agonists: Elimination of ether-a-go-go-related gene liability using a hydrogen bond acceptor-focused approach” (Bioorg Med Chem, 2021)", "key": {"Rattus norvegicus [1]": {"test_system": "Rattus norvegicus", "assay": "Antidiabetic activity in po dosed N-STZ 1.5 rat assessed as reduction in glucose level pre-treated for 60 mins followed by 1.5 g/kg glucose treatment and measured up to 120 mins by OGTT", "format": "functional, organism-based", "conditions": "dose 1-3 mg/kg, time min <=180", "how_it_was_run": "(§1)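 Male N-STZ1.5 rats, 25–30 weeks old, fasted overnight, dosed orally with compound or 0.5% methylcellulose vehicle; 60 min later oral glucose load 1.5 g/kg. Tail-vein blood taken pre-dose, at 0, 10, 30, 60 and 120 min; plasma glucose by autoanalyzer, insulin by radioimmunoassay. AUC computed; mean ± SD, n = 6; one-tailed Williams' test.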"}, "Rattus norvegicus [2]": {"test_system": "Rattus norvegicus", "assay": "Antidiabetic activity in N-STZ 1.5 rat assessed as increase in plasma insulin level at 1 to 3 mg/kg, po pre-treated for 60 mins followed by 1.5 g/kg glucose treatment and measured up to 120 mins by radioimmunoassay", "format": "functional, organism-based", "conditions": "dose 1-3 mg/kg, time min <=180", "how_it_was_run": "as §1"}, "Rattus norvegicus [3]": {"test_system": "Rattus norvegicus", "assay": "Antidiabetic activity in N-STZ 1.5 rat assessed as reduction in glucose level at 1 mg/kg, po pre-treated for 60 mins followed by 1.5 g/kg glucose treatment and measured up to 120 mins by OGTT", "format": "functional, organism-based", "conditions": "time min <=180", "how_it_was_run": "as §1"}, "[4]": {"assay": "MRT in rat at 1 mg/kg, po by LC/MS/MS analysis", "format": "ADME, organism-based", "conditions": "in vivo", "how_it_was_run": "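Cassette dosing, given by mouth at 1 mg/kg in 0.5% methylcellulose aqueous solution, with intravenous arm at 0.1 mg/kg, to non-fasted animals. Blood collected after dosing, plasma deproteinized and centrifuged, compound measured by LC/MS/MS.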"}, "[5]": {"biological_target": "T1, Glucose-dependent insulinotropic receptor (Mus musculus, UniProt Q7TQP3)", "T1 sequence (Q7TQP3 whole entry)": "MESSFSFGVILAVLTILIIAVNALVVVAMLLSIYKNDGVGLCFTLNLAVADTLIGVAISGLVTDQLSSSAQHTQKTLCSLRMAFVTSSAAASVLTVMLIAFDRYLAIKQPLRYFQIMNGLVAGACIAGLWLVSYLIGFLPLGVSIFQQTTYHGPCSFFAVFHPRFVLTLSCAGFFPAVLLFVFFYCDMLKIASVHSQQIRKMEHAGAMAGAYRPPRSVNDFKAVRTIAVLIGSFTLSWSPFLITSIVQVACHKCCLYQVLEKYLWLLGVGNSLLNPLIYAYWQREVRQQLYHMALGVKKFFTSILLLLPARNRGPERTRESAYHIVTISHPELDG", "assay": "Agonist activity at GPR119 in glucose-induced mouse L cells assessed as induction of GLP-1 secretion after 2 hrs by ELISA", "how_it_was_run": "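GLUTag cells (murine L cell line) seeded at 1 × 10^4 cells/well on poly-L-lysine, switched to low-glucose DMEM overnight, washed with HBSS, then exposed to compounds in KRBH buffer with 0.2% fatty acid free BSA and 10 mmol/L glucose for 2 h at 37 °C. Active GLP-1 in supernatant by ELISA; EC50 from n = 2.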"}, "[6]": {"biological_target": "T2, glucose-dependent insulinotropic receptor (Mesocricetus auratus, UniProt A0A1U8CD06)", "T2 sequence (A0A1U8CD06 whole entry)": "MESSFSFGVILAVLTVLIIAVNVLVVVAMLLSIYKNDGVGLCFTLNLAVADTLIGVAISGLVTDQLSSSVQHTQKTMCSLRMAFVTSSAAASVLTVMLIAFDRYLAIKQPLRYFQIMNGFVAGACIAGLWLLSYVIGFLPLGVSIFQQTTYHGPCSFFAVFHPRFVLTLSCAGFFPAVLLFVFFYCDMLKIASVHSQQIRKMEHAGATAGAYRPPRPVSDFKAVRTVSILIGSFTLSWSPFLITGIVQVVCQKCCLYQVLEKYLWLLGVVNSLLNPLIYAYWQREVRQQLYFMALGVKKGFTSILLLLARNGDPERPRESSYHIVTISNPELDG", "assay": "Agonist activity at GPR119 in glucose-induced golden hamster HIT-T15 cells assessed as increase in insulin secretion after 2 hrs by A1phaLISA", "format": "cell-based", "how_it_was_run": "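HIT-T15 hamster β-cells seeded 5×10^4 cells/well, next day pre-incubated 2 h in KRBH buffer (0.2% BSA). Then exposed to compounds in KRBH with 0.2% fatty acid free BSA and 10 mmol/L glucose for 2 h at 37 °C; secreted insulin in supernatant quantified by AlphaLISA. EC50 reported from n = 2.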"}, "hERG (KCNH2)": {"biological_target": "hERG (KCNH2) (Homo sapiens, UniProt Q12809)", "sequence (Q12809 whole entry)": "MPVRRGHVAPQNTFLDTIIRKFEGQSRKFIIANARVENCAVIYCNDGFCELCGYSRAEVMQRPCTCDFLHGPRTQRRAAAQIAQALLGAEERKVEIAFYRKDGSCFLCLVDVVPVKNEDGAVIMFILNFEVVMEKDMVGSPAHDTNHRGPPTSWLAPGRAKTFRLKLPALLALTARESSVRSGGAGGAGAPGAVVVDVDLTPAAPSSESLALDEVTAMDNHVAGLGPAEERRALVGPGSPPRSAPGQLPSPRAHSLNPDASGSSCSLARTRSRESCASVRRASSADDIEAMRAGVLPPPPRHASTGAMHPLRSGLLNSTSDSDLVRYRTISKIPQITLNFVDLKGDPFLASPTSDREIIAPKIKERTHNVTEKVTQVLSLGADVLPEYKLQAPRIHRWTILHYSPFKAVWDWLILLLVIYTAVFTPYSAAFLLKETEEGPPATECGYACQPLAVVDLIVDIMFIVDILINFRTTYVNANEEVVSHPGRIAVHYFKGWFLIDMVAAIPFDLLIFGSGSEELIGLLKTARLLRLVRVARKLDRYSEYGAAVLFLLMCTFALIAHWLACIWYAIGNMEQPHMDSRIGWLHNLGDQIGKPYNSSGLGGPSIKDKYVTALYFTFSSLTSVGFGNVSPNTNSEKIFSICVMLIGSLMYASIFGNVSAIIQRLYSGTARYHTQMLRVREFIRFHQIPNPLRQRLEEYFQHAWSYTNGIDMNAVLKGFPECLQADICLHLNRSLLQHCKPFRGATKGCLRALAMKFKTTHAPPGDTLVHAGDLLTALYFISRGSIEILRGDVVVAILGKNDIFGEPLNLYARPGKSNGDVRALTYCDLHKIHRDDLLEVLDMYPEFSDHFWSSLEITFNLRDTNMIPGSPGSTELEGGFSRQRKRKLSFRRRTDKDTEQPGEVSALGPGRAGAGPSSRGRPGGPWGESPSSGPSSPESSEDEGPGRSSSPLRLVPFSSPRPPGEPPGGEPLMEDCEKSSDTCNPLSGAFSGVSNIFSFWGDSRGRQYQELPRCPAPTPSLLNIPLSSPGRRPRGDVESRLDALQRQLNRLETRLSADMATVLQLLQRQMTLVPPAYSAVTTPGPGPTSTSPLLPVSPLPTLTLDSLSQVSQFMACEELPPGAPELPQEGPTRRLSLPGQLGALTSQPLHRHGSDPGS", "assay": "Inhibition of human ERG expressed in CHO cells at 10 uM incubated for 5 mins by patch-clamp assay relative to control", "format": "cell-based", "conditions": "CHO cells expressing human ERG", "how_it_was_run": "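hERG-expressing CHO cells grown at 32 °C, recorded by population patch clamp after amphotericin B perforation; PBS with Ca/Mg outside, KCl/EGTA/HEPES pH 7.3 inside. Holding −80 mV, step to 40 mV 2 s, then −50 mV 2 s; peak tail current before and after 5 min compound exposure. Percent inhibition = 100 − post/pre × 100; mean ± SD, n = 4.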"}, "[7]": {"assay": "Intrinsic clearance in human liver microsomes at 1 uM measured after 15 to 30 mins in presence of NADPH generating system by LC/MS/MS analysis", "format": "ADME, Microsome", "conditions": "time 15-30 min, read-out: CLH", "how_it_was_run": "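Human or rat liver microsomes at 0.2 mg/mL protein in 50 mM potassium phosphate pH 7.4 with 1 µM compound; reaction started with NADPH-generating system (5 mM MgCl2, 5 mM glucose-6-phosphate, 0.5 mM β-NADP+, 1.5 units/mL G6PDH). Stopped with acetonitrile at 15 and 30 min, parent by LC/MS/MS; rate from concentration–time slope, expressed as µL/min/mg.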"}, "[8]": {"biological_target": "T3, Glucose-dependent insulinotropic receptor (Homo sapiens, UniProt Q8TDV5)", "T3 sequence (Q8TDV5 whole entry)": "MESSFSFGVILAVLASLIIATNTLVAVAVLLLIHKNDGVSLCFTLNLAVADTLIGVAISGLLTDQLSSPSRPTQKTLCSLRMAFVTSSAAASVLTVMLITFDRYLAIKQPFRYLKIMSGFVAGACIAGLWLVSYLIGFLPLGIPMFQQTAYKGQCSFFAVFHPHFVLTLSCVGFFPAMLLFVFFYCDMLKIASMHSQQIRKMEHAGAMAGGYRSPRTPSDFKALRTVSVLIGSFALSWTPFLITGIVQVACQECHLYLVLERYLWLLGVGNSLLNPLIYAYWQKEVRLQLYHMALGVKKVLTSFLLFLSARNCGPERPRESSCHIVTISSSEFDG", "assay": "Agonist activity at human GPR119 expressed in CHO cells co-expressing cyclic AMP response element incubated for 2 hrs by steady-glo luciferase assay", "format": "cell-based", "how_it_was_run": "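CHO cells stably expressing human GPR119, seeded at 10,000 cells/well in MEM α with 500 µg/mL Geneticin overnight, then exposed to graded compound concentrations in MEM α/20 mmol/L HEPES/0.1% BSA for 2 h. cAMP-driven luciferase read with Steady-Glo. Response normalized between vehicle and a 10 µM reference agonist; EC50 as mean of n = 2.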"}}, "note": "pEC50: −log10 of the molar value. The source made the active and inactive calls. No cut-off for these calls is given here.", "data": [{"smiles": "CC(C)c1noc(N2CCC(Oc3cc(N4CCc5cc(N6CCC[C@H](O)C6=O)ccc54)ncn3)CC2)n1", "values": [{"measurement": "Activity", "setting": "Rattus norvegicus [1]", "result": "Dose-dependent effect"}, {"measurement": "Activity", "setting": "Rattus norvegicus [2]", "result": "Active"}, {"measurement": "Activity", "setting": "Rattus norvegicus [3]", "result": "Active"}, {"measurement": "MRT", "setting": "[4]", "result": 3.8, "unit": "h"}, {"measurement": "pEC50", "setting": "[5]", "result": 7.72}, {"measurement": "pEC50", "setting": "[6]", "result": 7.60}, {"measurement": "inhibition at 5 min, 10 µM", "setting": "hERG (KCNH2)", "result": 31, "unit": "%"}, {"measurement": "microsomal CLint at 1 µM", "setting": "[7]", "result": 9, "unit": "µL/min/mg"}, {"measurement": "pEC50", "setting": "[8]", "result": 7.80}]}]}
